Laboratory results taken from ChEMBL document CHEMBL4334458, “Design, synthesis and antibacterial evaluation of novel 15-membered 11a-azahomoclarithromycin derivatives with the 1, 2, 3-triazole side chain” (Eur J Med Chem, 2019).
Values after ≈ are worked out from the molar mass of the structure shown.

Legend:
Streptococcus pyogenes [1] = test: Antibacterial activity against erythromycin-resistant Streptococcus pyogenes 2 clinical isolate incubated for 24 hrs by broth dilution method; assay type: functional
Pseudomonas aeruginosa = test: Antibacterial activity against penicillin-susceptible Pseudomonas aeruginosa ATCC 27853 incubated for 24 hrs by broth dilution method; assay type: functional; settings: ATCC 27853, 24 h
Outline: (§1)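 CLSI broth microdilution in cation-adjusted Mueller-Hinton broth. Twofold dilutions spanned 0.25–128 or 0.5–256 µg/mL, with CAM and AZM as controls. Log-phase bacteria were added and incubated 24 h at 37 °C. MIC was read by turbidity as the concentration of the last clear well.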

Staphylococcus aureus [2] = test: Antibacterial activity against methicillin-resistant Staphylococcus aureus ATCC 43300 incubated for 24 hrs by broth dilution method; assay type: functional; settings: ATCC 43300, 24 h
Streptococcus pyogenes [3] = test: Antibacterial activity against erythromycin-susceptible Streptococcus pyogenes 1 clinical isolate incubated for 24 hrs by broth dilution method; assay type: functional; outline: as §1
Streptococcus pneumoniae [4] = test: Antibacterial activity against erythromycin-resistant Streptococcus pneumoniae AB11 expressing the ermB and mefA incubated for 24 hrs by broth dilution method; assay type: functional
Staphylococcus aureus [5] = test: Antibacterial activity against penicillin-resistant Staphylococcus aureus ATCC 31007 incubated for 24 hrs by broth dilution method; assay type: functional; settings: ATCC 31007, 24 h
[6] = Cytotoxicity against human MCF7 cells assessed as viable cells at 64 to 128 ug/ml incubated for 24 hrs by MTT assay relative to control; assay type: cell-based; settings: read-out: Activity
Outline: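 MCF-7 cells were seeded at 10^4 cells/well and allowed to settle overnight. Compound was added for 24 h, with CAM as control and DMSO as vehicle control. MTT (5 mg/mL stock) was then added for 4 h at 37 °C, formazan dissolved in DMSO for 10 min, and absorbance read at 570 nm. Read-out was percent viable cells.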

Staphylococcus aureus [7] = test: Antibacterial activity against erythromycin-susceptible Staphylococcus aureus ATCC 25923 incubated for 24 hrs by broth dilution method; assay type: functional; settings: ATCC 25923, 24 h; outline: as §1
Staphylococcus aureus [8] = test: Bactericidal activity against erythromycin-susceptible Staphylococcus aureus ATCC 25923 incubated for 24 hrs followed by re-plating on tryptic soy agar plates for 24 hrs by broth microdilution assay; assay type: functional; settings: ATCC 25923, 24 h
Outline: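 Built on the broth microdilution MIC set-up (CAMH, 24 h, 37 °C). After 24 h, contents of clear wells were plated on tryptic soy agar and incubated 24 h at 37 °C. MBC was taken as the lowest concentration giving no colonies.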

Staphylococcus aureus [9] = test: Ratio of MBC to MIC for erythromycin-susceptible Staphylococcus aureus ATCC 25923; assay type: functional
Streptococcus pneumoniae [10] = test: Antibacterial activity against erythromycin-resistant Streptococcus pneumoniae B1 expressing the ermB incubated for 24 hrs by broth dilution method; assay type: functional
Escherichia coli = test: Antibacterial activity against penicillin-susceptible Escherichia coli ATCC 25922 incubated for 24 hrs by broth dilution method; assay type: functional; settings: ATCC 25922, 24 h; outline: as §1
Bacillus subtilis = test: Antibacterial activity against penicillin-susceptible Bacillus subtilis ATCC 9372 incubated for 24 hrs by broth dilution method; assay type: functional; settings: ATCC 9372, 24 h; outline: as §1
Streptococcus pneumoniae [11] = test: Ratio of MBC to MIC for erythromycin-resistant Streptococcus pneumoniae AB11 expressing the ermB and mefA; assay type: functional
Streptococcus pneumoniae [12] = test: Bactericidal activity against erythromycin-resistant Streptococcus pneumoniae AB11 expressing the ermB and mefA incubated for 24 hrs followed by re-plating on tryptic soy agar plates for 24 hrs by broth microdilution assay; assay type: functional
Outline: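 Follows the 24 h, 37 °C CAMH broth microdilution MIC plate; contents of clear wells plated onto tryptic soy agar and incubated 24 h at 37 °C; MBC taken as the lowest concentration giving no colonies.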

Streptococcus pyogenes [13] = test: Ratio of MIC for CAM to MIC for test compound for antibacterial activity against erythromycin-resistant Streptococcus pyogenes 2 clinical isolate incubated for 24 hrs by broth dilution method; assay type: functional
Outline: (§2)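 Ratio of clarithromycin MIC to compound MIC. Both MICs come from CLSI broth microdilution in cation-adjusted Mueller-Hinton broth with 2-fold dilutions, log-phase inoculum and 24 h at 37 °C, read by turbidity as the last clear well.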

Streptococcus pneumoniae [14] = test: Ratio of MIC for CAM to MIC for test compound for antibacterial activity against erythromycin-resistant Streptococcus pneumoniae AB11 expressing the ermB and mefA incubated for 24 hrs by broth dilution method; assay type: functional; outline: as §2
Staphylococcus aureus [15] = test: Ratio of MIC for CAM to MIC for test compound for antibacterial activity against penicillin-resistant Staphylococcus aureus ATCC 31007 incubated for 24 hrs by broth dilution method; assay type: functional; outline: as §2
Streptococcus pneumoniae [16] = test: Ratio of MIC for CAM to MIC for test compound for antibacterial activity against erythromycin-resistant Streptococcus pneumoniae B1 expressing the ermB incubated for 24 hrs by broth dilution method; assay type: functional; outline: as §2
Staphylococcus aureus [17] = test: Ratio of MIC for CAM to MIC for test compound for antibacterial activity against methicillin-resistant Staphylococcus aureus ATCC 43300 incubated for 24 hrs by broth dilution method; assay type: functional; outline: as §2

SMILES | MIC (Streptococcus pyogenes [1]) [µg/mL] | MIC (Pseudomonas aeruginosa) [µg/mL] | MIC (Staphylococcus aureus [2]) [µg/mL] | MIC (Streptococcus pyogenes [3]) [µg/mL] | MIC (Streptococcus pneumoniae [4]) [µg/mL] | MIC (Staphylococcus aureus [5]) [µg/mL] | viability at 24 h [6] [%] | MIC (Staphylococcus aureus [7]) [µg/mL] | MBC (Staphylococcus aureus [8]) [µg/mL] | Ratio (Staphylococcus aureus [9]) | MIC (Streptococcus pneumoniae [10]) [µg/mL] | MIC (Escherichia coli) [µg/mL] | MIC (Bacillus subtilis) [µg/mL] | Ratio (Streptococcus pneumoniae [11]) | MBC (Streptococcus pneumoniae [12]) [µg/mL] | Ratio (Streptococcus pyogenes [13]) | Ratio (Streptococcus pneumoniae [14]) | Ratio (Staphylococcus aureus [15]) | Ratio (Streptococcus pneumoniae [16]) | Ratio (Staphylococcus aureus [17])
CO[C@]1(C)C[C@@H](C)[C@H](O)[C@H](C)CN(C)C[C@H](COCc2cn(-c3ccccc3)nn2)OC(=O)[C@H](C)[C@@H](O[C@H]2C[C@@](C)(OC)[C@@H](O)[C@H](C)O2)[C@H](C)[C@H]1O[C@@H]1O[C@H](C)C[C@H](N(C)C)[C@H]1O | 128 (≈ 143 µM) | 16 (≈ 17.9 µM) | > 256 | 0.25 (≈ 0.28 µM) | 128 (≈ 143 µM) | > 256 | 60 | ≤ 0.25 | 128 (≈ 143 µM) | >512 | > 256 | 64 (≈ 71.7 µM) | ≤ 0.25 | – | – | – | – | – | – | –
CC[C@H]1OC(=O)[C@H](C)[C@@H](O[C@H]2C[C@@](C)(OC)[C@@H](O)[C@H](C)O2)[C@H](C)[C@@H](O[C@@H]2O[C@H](C)C[C@H](N(C)C)[C@H]2O)[C@](C)(OC)C[C@@H](C)C(=O)[C@H](C)[C@@H](O)[C@]1(C)O [CLARITHROMYCIN] | 256 (≈ 342 µM) | 32 (≈ 42.8 µM) | > 256 | ≤ 0.03 | 128 (≈ 171 µM) | > 256 | – | ≤ 0.25 | 128 (≈ 171 µM) | >512 | > 256 | 128 (≈ 171 µM) | ≤ 0.25 | 1 | 128 (≈ 171 µM) | – | – | – | – | –
CCCCc1ccc(-c2cn(C[C@H]3COC(=O)[C@H](C)[C@@H](O[C@H]4C[C@@](C)(OC)[C@@H](O)[C@H](C)O4)[C@H](C)[C@@H](O[C@@H]4O[C@H](C)C[C@H](N(C)C)[C@H]4O)[C@](C)(OC)C[C@@H](C)[C@H](O)[C@H](C)CN3C)nn2)cc1 | 16 (≈ 17.4 µM) | > 128 | > 256 | 4 (≈ 4.36 µM) | 16 (≈ 17.4 µM) | 16 (≈ 17.4 µM) | – | 16 (≈ 17.4 µM) | – | – | > 256 | > 128 | 8 (≈ 8.71 µM) | – | – | 8 - 16 | 8 - 16 | 8 - 16 | – | –
COc1cccc(-n2cc(COC[C@H]3CN(C)C[C@@H](C)[C@@H](O)[C@H](C)C[C@@](C)(OC)[C@H](O[C@@H]4O[C@H](C)C[C@H](N(C)C)[C@H]4O)[C@@H](C)[C@H](O[C@H]4C[C@@](C)(OC)[C@@H](O)[C@H](C)O4)[C@@H](C)C(=O)O3)nn2)c1 | 128 (≈ 139 µM) | 32 (≈ 34.7 µM) | > 256 | 0.5 (≈ 0.542 µM) | 128 (≈ 139 µM) | > 256 | 60 | ≤ 0.25 | > 128 | >512 | > 256 | 64 (≈ 69.4 µM) | ≤ 0.25 | – | – | – | – | – | – | –
CCCc1ccc(-n2cc(COC[C@@H]3CN(C)C[C@@H](C)[C@@H](O)[C@H](C)C[C@@](C)(OC)[C@H](O[C@@H]4O[C@H](C)C[C@H](N(C)C)[C@H]4O)[C@@H](C)[C@H](O[C@H]4C[C@@](C)(OC)[C@@H](O)[C@H](C)O4)[C@@H](C)C(=O)O3)nn2)cc1 | 32 (≈ 34.3 µM) | > 128 | 16 (≈ 17.1 µM) | 4 (≈ 4.28 µM) | 8 (≈ 8.56 µM) | 32 (≈ 34.3 µM) | – | 4 (≈ 4.28 µM) | – | – | 16 (≈ 17.1 µM) | 64 (≈ 68.5 µM) | 1 (≈ 1.07 µM) | 8 | 64 (≈ 68.5 µM) | 8 - 16 | 8 - 16 | 8 - 16 | 8 - 16 | 8 - 16
COc1ccc(-n2cc(COC[C@H]3CN(C)C[C@@H](C)[C@@H](O)[C@H](C)C[C@@](C)(OC)[C@H](O[C@@H]4O[C@H](C)C[C@H](N(C)C)[C@H]4O)[C@@H](C)[C@H](O[C@H]4C[C@@](C)(OC)[C@@H](O)[C@H](C)O4)[C@@H](C)C(=O)O3)nn2)cc1 | 128 (≈ 139 µM) | 16 (≈ 17.4 µM) | > 256 | 0.25 (≈ 0.271 µM) | 64 (≈ 69.4 µM) | > 256 | – | 1 (≈ 1.08 µM) | – | – | > 256 | 64 (≈ 69.4 µM) | 0.5 (≈ 0.542 µM) | – | – | – | – | – | – | –
CO[C@]1(C)C[C@@H](C)[C@H](O)[C@H](C)CN(C)C[C@@H](COCc2cn(-c3ccccc3)nn2)OC(=O)[C@H](C)[C@@H](O[C@H]2C[C@@](C)(OC)[C@@H](O)[C@H](C)O2)[C@H](C)[C@H]1O[C@@H]1O[C@H](C)C[C@H](N(C)C)[C@H]1O | 64 (≈ 71.7 µM) | 128 (≈ 143 µM) | 256 (≈ 287 µM) | 1 (≈ 1.12 µM) | 64 (≈ 71.7 µM) | > 256 | – | 1 (≈ 1.12 µM) | – | – | 256 (≈ 287 µM) | 128 (≈ 143 µM) | 1 (≈ 1.12 µM) | – | – | – | – | – | – | –
CO[C@]1(C)C[C@@H](C)[C@H](O)[C@H](C)CN(C)C[C@@H](COCc2cn(-c3ccc(C(C)C)cc3)nn2)OC(=O)[C@H](C)[C@@H](O[C@H]2C[C@@](C)(OC)[C@@H](O)[C@H](C)O2)[C@H](C)[C@H]1O[C@@H]1O[C@H](C)C[C@H](N(C)C)[C@H]1O | 16 (≈ 17.1 µM) | 128 (≈ 137 µM) | 32 (≈ 34.3 µM) | 4 (≈ 4.28 µM) | 16 (≈ 17.1 µM) | 32 (≈ 34.3 µM) | – | 4 (≈ 4.28 µM) | – | – | 16 (≈ 17.1 µM) | 64 (≈ 68.5 µM) | 1 (≈ 1.07 µM) | – | – | 8 - 16 | 8 - 16 | 8 - 16 | 8 - 16 | 8 - 16
CO[C@]1(C)C[C@@H](C)[C@H](O)[C@H](C)CN(C)[C@H](Cn2cc(-c3ccc(F)cc3)nn2)COC(=O)[C@H](C)[C@@H](O[C@H]2C[C@@](C)(OC)[C@@H](O)[C@H](C)O2)[C@H](C)[C@H]1O[C@@H]1O[C@H](C)C[C@H](N(C)C)[C@H]1O | 128 (≈ 145 µM) | 128 (≈ 145 µM) | 256 (≈ 291 µM) | 16 (≈ 18.2 µM) | 128 (≈ 145 µM) | 128 (≈ 145 µM) | – | 16 (≈ 18.2 µM) | – | – | 128 (≈ 145 µM) | > 128 | 16 (≈ 18.2 µM) | – | – | – | – | – | – | –
CO[C@]1(C)C[C@@H](C)[C@H](O)[C@H](C)CN(C)C[C@@H](Cn2cc(-c3ccccc3)nn2)OC(=O)[C@H](C)[C@@H](O[C@H]2C[C@@](C)(OC)[C@@H](O)[C@H](C)O2)[C@H](C)[C@H]1O[C@@H]1O[C@H](C)C[C@H](N(C)C)[C@H]1O | 64 (≈ 74.2 µM) | 64 (≈ 74.2 µM) | 256 (≈ 297 µM) | 0.5 (≈ 0.58 µM) | 64 (≈ 74.2 µM) | 128 (≈ 148 µM) | – | 0.5 (≈ 0.58 µM) | – | – | 64 (≈ 74.2 µM) | 64 (≈ 74.2 µM) | 1 (≈ 1.16 µM) | – | – | – | – | – | – | –
CO[C@]1(C)C[C@@H](C)[C@H](O)[C@H](C)CN(C)[C@@H](Cn2cc(-c3ccccc3)nn2)COC(=O)[C@H](C)[C@@H](O[C@H]2C[C@@](C)(OC)[C@@H](O)[C@H](C)O2)[C@H](C)[C@H]1O[C@@H]1O[C@H](C)C[C@H](N(C)C)[C@H]1O | 128 (≈ 148 µM) | > 128 | 256 (≈ 297 µM) | 2 (≈ 2.32 µM) | 128 (≈ 148 µM) | 256 (≈ 297 µM) | – | 32 (≈ 37.1 µM) | – | – | 256 (≈ 297 µM) | > 128 | 16 (≈ 18.6 µM) | – | – | – | – | – | – | –
